Experimental data: PubChem BioAssay AID588817 (The Scripps Research Institute Molecular Screening Center, 2011)
Calls of active or inactive are those of the source.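 How the source made its calls: active means compounds cutting probe labeling of the enzyme in cells by at least 50% at 0.1 µM; inactive means under 50% inhibition at that dose.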

Target: Platelet-activating factor acetylhydrolase (Mus musculus) (UniProt Q60963)
Assay: in situ blockade of mouse pPAFAH activity – cell-based, gel-based competitive ABPP, fluorescence, late-stage follow-up (AID 588817)
Details: HEK293T overexpressing mouse pPAFAH, 4 h; at 10 µM (top of the series)
Method in brief: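 Detection: gel fluorescence band intensity after SDS-PAGE; System: HEK293T cells transiently overexpressing mouse pPAFAH, treated in situ; Amount: lysate fractions at 1 mg/mL protein; Control set: DMSO high control, blank-gel background low control; Schedule: 4 h compound treatment, 30 min probe labelling, 37 °C; Reagent: 1 µM FP-Rh probe.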

Sequence of Platelet-activating factor acetylhydrolase (Mus musculus) (Q60963 whole entry, looked up): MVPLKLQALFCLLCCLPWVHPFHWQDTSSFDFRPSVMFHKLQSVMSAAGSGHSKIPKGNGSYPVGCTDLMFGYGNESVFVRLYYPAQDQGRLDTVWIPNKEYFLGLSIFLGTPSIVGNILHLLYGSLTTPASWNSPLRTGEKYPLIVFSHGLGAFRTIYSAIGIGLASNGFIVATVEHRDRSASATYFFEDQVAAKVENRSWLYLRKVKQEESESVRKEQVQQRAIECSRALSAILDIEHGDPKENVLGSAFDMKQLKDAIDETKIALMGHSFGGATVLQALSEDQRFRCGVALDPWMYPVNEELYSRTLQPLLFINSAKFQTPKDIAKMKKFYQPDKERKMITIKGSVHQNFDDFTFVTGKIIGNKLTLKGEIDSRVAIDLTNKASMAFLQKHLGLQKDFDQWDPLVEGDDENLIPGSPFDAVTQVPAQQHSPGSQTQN

SMILES: Cc1cc(N2CCN(C(=O)Oc3ccc(-c4ccccc4)cn3)CC2)c2ccccc2n1
- inhibition: 100% (active)
